Experimental data pooled from the literature.
Each line is one published result; the experiments were not run side by side.
Cell line: NCI-H460
Observed: cell growth or viability

CCC(=O)Nc1cc(Nc2nc(N3CCc4sccc4C3)c3cccnc3n2)c(OC)cc1N(C)C
IC50 (MTT): 4.95 µM

CC(C)C[C@H](NC(=O)[C@H](Cc1ccccc1)NC(=O)c1cnccn1)B(O)O
IC50 (ATP luminescence): 0.03 µM

COc1cc(/C=C/Cc2ccc(O)c(OC)c2)cc(OC)c1
IC50 (MTT; 24 h): 16.1 µg/mL

O=C1NCCc2[nH]c(-c3ccncc3)cc21
IC50: 10 µM

COc1cc(CNC(=O)CCCC/C=C/C(C)C)ccc1O
IC50 (SRB): 30.7 µM

O=c1[nH]cc(F)c(=O)[nH]1
IC50 (MTT; 48 h): 43.1 µM

COc1ccc(C/C=C/c2cc(OC)cc(OC)c2)cc1
IC50 (MTT; 24 h): 77.3 µg/mL

CC(=O)c1cccc(N=Nc2c(C(=O)O)cc(O)c(O)c2O)c1
IC50 (MTT): 9.5 µM

CCC(=O)Nc1cc(Nc2nc(N3CCc4sccc4C3)c3cccnc3n2)c(OC)cc1N1CCSCC1
IC50 (MTT): 14.3 µM

COc1cc2oc(-c3ccc(O)cc3)cc(=O)c2c(O)c1OC
IC50 (48 h): 26.2 µM

CCC(=O)Nc1cc(Nc2nc(N3CCc4sccc4C3)c3cccnc3n2)c(OC)cc1N1CCC(N(C)C)CC1
IC50 (MTT): 2.46 µM

COc1cc(CNC(=O)CCCC/C=C/C(C)C)ccc1OCc1cn(-c2ccc(C#N)cc2)nn1
IC50 (SRB): 5.55 µM

C=CC(=O)Nc1cc(Nc2nc(N3CCc4sccc4C3)c3sccc3n2)c(OC)cc1N1CCN(C)CC1
IC50 (MTT): 0.913 µM

COc1cc([C@@H]2c3cc4c(cc3[C@@H](O[C@@H]3O[C@@H]5CO[C@@H](C)O[C@H]5[C@H](O)[C@H]3O)[C@H]3COC(=O)[C@H]23)OCO4)cc(OC)c1O
IC50 (MTT; 72 h): 0.83 µM

O=c1[nH]cc(S(=O)(=O)Nc2cccc(-c3nnc(-c4cccc(Cl)c4)o3)c2)c(=O)[nH]1
IC50 (MTT; 24 h): 2.83 µM

Oc1ccc(C/C=C(/COCc2ccccc2)c2ccc(OCc3ccccc3)cc2)cc1
IC50 (MTT; 24 h): 27.9 µg/mL

C=CC(=O)Nc1cc(Nc2nc(N3CCc4sccc4C3)c3cccnc3n2)c(OC)cc1N(C)CCN(C)C
IC50 (MTT): 5.68 µM

COc1ccc(-c2cc(=O)c3c(O)c(OC)c(OC)cc3o2)cc1O
IC50 (48 h): 37.5 µM

OCC(CCc1ccc(O)cc1)c1ccc(O)cc1 (centres unmarked)
IC50 (MTT; 24 h): 55 µg/mL

C#Cc1cccc(Nc2ncnc3cc(OCCOC)c(OCCOC)cc23)c1
IC50 (MTT): 0.04 µM

O=c1[nH]cc(F)c(=O)[nH]1
IC50 (MTT; 72 h): 3 µM

C=CC(=O)Nc1cc(Nc2nccc(-c3cn(C)c4ccccc34)n2)c(OC)cc1N(C)CCN(C)C
IC50 (MTT): 1.97 µM

COc1ccc(C/C=C/c2ccc(O)cc2)cc1
IC50 (MTT; 24 h): 14.1 µg/mL

O=C(O)c1cc(O)c(O)c(O)c1
IC50 (MTT): 14.9 µM

COc1cc(C/C=C/c2ccc(O)cc2)ccc1O
IC50 (MTT; 24 h): 19.9 µg/mL

COc1cc(N(C)CCN(C)C)c(NC(=O)/C=C/C(C)C)cc1Nc1nc(Nc2cnn(C)c2)c2sccc2n1
IC50 (MTT): 2.25 µM

O=C/C(=C/Cc1ccc(O)cc1)c1ccc(O)cc1
IC50 (MTT; 24 h): 26.9 µg/mL

C=CC(=O)Nc1cc(Nc2nc(N3CCc4sccc4C3)c3cccnc3n2)c(OC)cc1N1CCN(CCO)CC1
IC50 (MTT): 8.03 µM

O=C(O)/C=C/c1ccc(O)cc1
IC50 (MTT): > 50 µM
